Measured values as given in ChEMBL document CHEMBL2331332 (J Med Chem, 2013).
Calls of active or inactive are those of the source. The rule behind the calls is not given here.

Legend:
[1] = molecular target: T1, Prostaglandin E synthase (Homo sapiens, UniProt O14684); test: Inhibition of PGES-1 in human whole blood assessed as LPS-induced PGE2 formation incubated for 15 mins prior to LPS addition measured after 24 hrs by EIA
T1 sequence (O14684 whole entry): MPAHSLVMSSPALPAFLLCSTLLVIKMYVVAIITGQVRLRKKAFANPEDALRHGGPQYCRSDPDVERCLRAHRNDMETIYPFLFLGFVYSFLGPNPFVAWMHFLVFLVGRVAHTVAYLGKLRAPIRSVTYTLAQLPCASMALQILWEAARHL
Procedure, shortened: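 Fresh heparinized blood came from healthy volunteers free of NSAIDs for at least 14 days. It was preincubated 15 min at 37 °C with compound or DMSO vehicle. LPS (final 100 μg/mL) was then added for 24 h at 37 °C. Plasma was obtained by centrifugation at 4 °C, and PGE2 was read by EIA.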

[2] = molecular target: T2, Prostaglandin E synthase (Homo sapiens) (UniProt O14684); test: Competitive inhibition of full-length microsomal PGES-1 (unknown origin) expressed in Escherichia coli Rosetta(DE3) using PGH2 as substrate preincubated for 15 mins relative to control in presence of higher glutathione disulfide concentration
T2 sequence (whole entry): T1 sequence (O14684 whole entry)
Procedure, shortened: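 This GSSG control repeated the cofactor competition setup, with added GSH replaced by GSSG at the same final mass-volume percentage. 2.5 mM GSH was always present, and PGH2 was 17 μM. Preincubation was 15 min at 4 °C. Zero inhibition was set from the GSH activity curve, and PGE2 was read by EIA. Mean ± SEM, n = 3.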

[3] = molecular target: T2, Prostaglandin E synthase (Homo sapiens); test: Competitive inhibition of full-length microsomal PGES-1 (unknown origin) expressed in Escherichia coli Rosetta(DE3) using PGH2 as substrate preincubated for 15 mins relative to control in presence of 25 mM of cofactor GSH
[4] = molecular target: T3, Polyunsaturated fatty acid 5-lipoxygenase (Homo sapiens) (UniProt P09917); test: Inhibition of 5-LOX-mediated LTB4 formation in human whole blood at 10 uM incubated for 20 mins prior to substrate addition measured after 0.5 hrs by EIA in presence of calcium ionophore A23187
T3 sequence (whole entry): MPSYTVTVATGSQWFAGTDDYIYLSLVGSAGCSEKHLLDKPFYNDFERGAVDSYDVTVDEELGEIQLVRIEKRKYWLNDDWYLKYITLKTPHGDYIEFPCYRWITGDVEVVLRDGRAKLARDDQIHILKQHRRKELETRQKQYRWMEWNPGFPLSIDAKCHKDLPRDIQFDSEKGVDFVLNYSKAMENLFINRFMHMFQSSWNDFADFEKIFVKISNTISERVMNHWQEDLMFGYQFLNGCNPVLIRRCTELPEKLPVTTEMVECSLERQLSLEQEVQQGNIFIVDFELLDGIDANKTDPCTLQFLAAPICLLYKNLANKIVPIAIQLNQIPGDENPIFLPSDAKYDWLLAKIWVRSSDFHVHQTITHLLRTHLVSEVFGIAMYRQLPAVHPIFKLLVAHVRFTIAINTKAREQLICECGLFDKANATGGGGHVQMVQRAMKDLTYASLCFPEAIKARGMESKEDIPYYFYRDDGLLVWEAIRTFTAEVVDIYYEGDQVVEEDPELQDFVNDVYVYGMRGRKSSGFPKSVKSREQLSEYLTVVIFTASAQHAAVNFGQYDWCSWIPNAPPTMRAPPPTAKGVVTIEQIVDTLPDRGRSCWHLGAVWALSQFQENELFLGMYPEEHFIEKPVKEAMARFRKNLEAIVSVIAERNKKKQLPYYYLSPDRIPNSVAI
Procedure, shortened: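 Human whole blood was stimulated with calcium ionophore A23187 (final 20 μg/mL) for 0.5 h at 37 °C to induce LTB4 formation. Compounds were tested at 10 μM.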

[5] = tested on: Prostaglandin G/H synthase 1 (COX-1); test: Inhibition of COX-1 (unknown origin)-mediated TMPD oxidation using PGG2 as substrate at 100 uM incubated 15 mins prior to substrate addition measured after 36 secs by spectrophotometric analysis; conditions: Homo sapiens
[6] = tested on: Prostaglandin G/H synthase 2 (COX-2); test: Inhibition of COX-2 (unknown origin)-mediated TMPD oxidation using PGG2 as substrate at 100 uM incubated 15 mins prior to substrate addition measured after 36 secs by spectrophotometric analysis; conditions: Homo sapiens
[7] = molecular target: T2, Prostaglandin E synthase (Homo sapiens); test: Competitive inhibition of full-length microsomal PGES-1 (unknown origin) expressed in Escherichia coli Rosetta(DE3) using PGH2 as substrate incubated for 5 mins prior to substrate addition relative to control
[8] = molecular target: T1, Prostaglandin E synthase; test: Inhibition of full-length microsomal PGES-1 (unknown origin) expressed in Escherichia coli Rosetta(DE3) using PGH2 as substrate assessed as inhibition of PGH2 conversion to PGE2 incubated 15 mins prior to substrate addition measured after 1 min by EIA
Procedure, shortened: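 Reactions used 2.5 mM cofactor and 17 μM PGH2 for 1 min at 4 °C, then were stopped, and PGE2 was quantified by EIA. IC50 came from dose-response curves. Mean ± SEM, n = 3.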

[9] = molecular target: T2, Prostaglandin E synthase (Homo sapiens); test: Competitive inhibition of full-length microsomal PGES-1 (unknown origin) expressed in Escherichia coli Rosetta(DE3) using PGH2 as substrate incubated for 5 mins prior to substrate addition relative to control in presence of increased substrate concentration
[10] = molecular target: T3, Polyunsaturated fatty acid 5-lipoxygenase (Homo sapiens); test: Inhibition of 5-LOX (unknown origin) at 10 uM by human whole blood LTB4 assay
[11] = molecular target: T2, Prostaglandin E synthase (Homo sapiens); test: Competitive inhibition of full-length microsomal PGES-1 (unknown origin) expressed in Escherichia coli Rosetta(DE3) using PGH2 as substrate preincubated for 15 mins relative to control in presence of 2.5 mM of cofactor GSH
[12] = molecular target: T2, Prostaglandin E synthase (Homo sapiens); test: Inhibition of full-length microsomal PGES-1 (unknown origin) expressed in Escherichia coli Rosetta(DE3) using PGH2 as substrate assessed as PGH2 conversion to PGE2 at 10 uM incubated 15 mins prior to substrate addition measured after 1 min by EIA
[13] = molecular target: T2, Prostaglandin E synthase (Homo sapiens); test: Inhibition of microsomal PGES-1 (unknown origin) expressed in Escherichia coli using PGH2 as substrate assessed as inhibition of PGE2 formation at 10 uM by reversed phase HPLC analysis

Compound	IC50 [1] [nM]	inhibition [2]	inhibition [3] [%]	inhibition [4] [%]	inhibition [5] [%]	inhibition [6] [%]	inhibition [7] [%]	IC50 [8] [nM]	inhibition [9] [%]	inhibition [10] [%]	inhibition [11] [%]	inhibition [12] [%]	inhibition [13] [%]
COc1ccc(-c2nnc(SCC(=O)c3ccc4c(c3)Cc3ccccc3-4)nc2-c2ccc(OC)cc2)cc1	300	Active	< 15	< 1	2.1	< 1	> 60	4	0	20	80		
CCOc1cc(/C=C2/C(=O)N(c3ccc(Cl)cc3)N=C2C)ccc1OCC(=O)O												10	
CCOC(=O)C1=C(C)N=c2s/c(=C\c3ccc(-c4ccc(Cl)c(C(=O)O)c4)o3)c(=O)n2C1c1ccccc1Cl (stereo not given)	6500	Active	< 15	< 1	< 1	12.9	> 60	2	0	< 1	80		
O=C(O)CN1C(=O)/C(=C2/C(=O)N(CC(=O)O)c3ccccc32)SC1=S	3800	Active	< 15	< 1	< 1	14.7	> 60	1.8	0	< 1	80		
Cc1ccc2oc(-c3cccc(NC(=O)c4ccccc4[N+](=O)[O-])c3)nc2c1													50
